Compound activity deposited in PubChem by several laboratories.
RAM network inh – inhibitors of the yeast RAM network, primary screen, dse1pr::URA3 reporter, 5-FOA selection; S. cerevisiae dse1pr::URA3 reporter, 5-FOA growth OD615, 2 d; analog-sensitive cbk1-as2 kinase mutant strain; inhibition, % at 50 µM; 190,000 tested, 1.8% active; AID 868, 2007;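 active = inhibition above a set limit, 3 SD over mean compound inhibition, cut at about 8.4% in these data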;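 also: 0% = DMSO-only wells with no growth and 100% = 10 µM 1-NA-PP1 full growth; inhibition rescues growth on 5-FOA so higher OD means more RAM inhibition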
Yeast life ext – compounds extending yeast replicative lifespan, primary screen, S. cerevisiae, OD615 | S. cerevisiae growth with nicotinamide; deaD strain in restrictive glucose medium | inhibition of the nicotinamide effect, % at 10 µM | 130,000 tested, 0.68% active | AID 775, 2007;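 active = inhibition above a set limit, placed 3 SD over the median of all compounds, cut at about 26% in these data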;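 also: 0% = nicotinamide-treated wells and 100% = cells grown without nicotinamide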
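System: DeaD-strain S. cerevisiae / Buffer or medium: CSMM-D, restrictive glucose (dextrose) synthetic minimal medium / Probe or stimulus: nicotinamide, 1.5 mM, co-present with compound / Compound: one concentration, 10 µM, DMSO 0.25% / Incubation: 48 h compound exposure at 30 °C, humidified / Technique: optical density (absorbance) at 615 nm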
Phagocyt inh – inhibitors of macrophage phagocytosis, primary screen, imaging, J774A.1 cells, IgG beads; inhibition, % at 5 µM; AID 1029, 2008; J774A.1 macrophage IgG-bead phagocytosis; 110,000 tested, 0.07% active;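 active = inhibition above the mean of the plate negative controls plus 5 SD, cut at about 13% in these data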;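 also: phagocytic index as fraction of beads internalized from green versus red external bead signal; plate controls were DMSO negative control for no effect and cytochalasin-D positive control for full effect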
BB579 growth dn – growth inhibitors of yeast BB579 in restrictive medium, primary screen, yeast lifespan-shortening project, S. cerevisiae; OD615, 48 h; inhibition, % at 10 µM; 140,000 tested, 0.51% active; AID 804, 2007;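 active = inhibition above a set limit, 3 SD over the mean compound inhibition, cut at about 44% in these data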
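Assay system – yeast BB579 (DeaD) · Dosing – single compound dose of 10 µM, 0.25% DMSO final · Detection – OD615 turbidity measurement · Buffer or medium – CSMM-D restrictive synthetic medium containing dextrose (glucose) · Benchmarks – positive control amphotericin B 10 µg/mL · Incubation – 48 h exposure, 30 °C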
RAM 5-FOA – 5-FOA growth of efflux-deficient control yeast, dose response, counter-screen for RAM network inhibitor project, S. cerevisiae, OD615; 1,200 tested, under 10 active; shares compounds with RAM network inh; AID 1305, 2008; max inhibition, %; S. cerevisiae efflux-deficient reporter strain, 5-FOA growth OD615, 2 days; call rule not given here;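 also: plate controls were vehicle for no effect and reference inhibitor for full effect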
* = called active by the depositor; . = no result shown. An excerpt weighted towards active compounds, which were near 2.7% of everything screened.

SMILES | RAM network inh | Yeast life ext | Phagocyt inh | BB579 growth dn | RAM 5-FOA
Brc1ccc(-c2csc(N3CCc4ccccc4C3)n2)cc1 | 15* | -6 | . | -46 | 5
COc1cc(/C=C2\SC(=S)N(CC(=O)Nc3ccccn3)C2=O)cc(OC)c1OC | 6 | -4 | -6 | -38 | .
CC(C)Cc1nc(N2CCN(C(=O)c3ccccc3)CC2)c(C#N)c2c1CCC2 | 4 | -21 | . | -18 | .
CC(C)[C@H](N)c1nnc(SC/C=C/c2ccccc2)o1 | -2 | -15 | . | -11 | .
O=c1c(Cc2ccc(Cl)cc2)c(O)ccn1Cc1cccs1 | 2 | . | . | . | .
CC(C)N1C/C(=C/c2ccsc2)C(=O)/C(=C/c2ccsc2)C1 | 0 | 15 | -4 | -30 | .
COc1nc2ccc(C)cc2cc1-c1noc(-c2ccccc2)n1 | 12* | -26 | . | -53 | 3
CCCCOC(=O)c1ccc(NC(=O)CSc2nncn2C)cc1 | -1 | -4 | 0 | -12 | .
CN(C)c1ccnc2sc3c(NCC(O)CO)ncnc3c12 (configuration not stated) | 0 | 2 | -10 | -12 | .
Cc1ccc(-n2c(SCC(=O)Nc3cccc(S(=O)(=O)NC4=NCCCCC4)c3)nc3ccccc3c2=O)cc1C | 12* | 4 | . | -36 | 2
O=C(CSc1ccccc1)N(c1ccc(Br)cc1)c1nccs1 | 12* | 7 | -10 | -31 | 1
CCCCNS(=O)(=O)c1ccc(NC(=O)C(Sc2ccccc2)c2ccccc2)cc1 (configuration not stated) | 14* | 3 | -3 | -19 | 1
O=C(N=Nc1c(O)n(C2OC(=O)c3ccccc32)c2ccccc12)c1ccc(O)cc1 (configuration not stated) | 12* | -3 | 1 | -35 | 4
Cc1cccc(NC(=O)/C(C#N)=C/c2ccc(Sc3ccccc3)o2)c1C | 14* | 4 | 5 | -20 | 9
C/C(=N\NC(=O)c1cccc(Cl)c1)c1cccc(NC(=O)c2ccco2)c1 | -1 | -14 | 0 | -13 | .
O=[N+]([O-])c1ccc(N/N=C/c2sc(N3CCOCC3)nc2-c2ccccc2)c(S(=O)(=O)Nc2ccc(Cl)cc2)c1 | 12* | . | . | . | 6
O/N=C\c1cccn1-c1ccc(Br)cc1 | 1 | -23 | 0 | -44 | .
S=C(NCC1CCCCC1)Nc1ccc(Oc2ccccc2)cc1 | 15* | -1 | 15 | 49* | 2
CC(C)CNC(=O)c1c(N)n(/N=C/c2cccnc2)c2nc3ccccc3nc12 | . | . | 0 | . | .
CCOc1ccc(N2C(=O)CN=C2Nc2ccccc2F)cc1 | 0 | -2 | 3 | -44 | .
CCOC(=O)N1CCC(NC(=O)c2cc(C(=O)Nc3ccc(S(=O)(=O)N4CCOCC4)cc3)ccc2CO)CC1 | 4 | . | . | . | .
COc1ccc(-c2nc(CCNS(=O)(=O)c3ccc4c(c3)OCCO4)cs2)cc1 | 3 | -10 | 1 | 18 | .
CCOC(=O)C1=C(O)/C(=C/c2ccc(OCC(=O)O)c(OC)c2)SC1=Nc1ccc(OC)cc1 | 14* | 5 | 3 | -35 | 9
CCOC(=O)CN(C(=O)CSc1nnc(CNc2ccc(F)cc2)o1)c1ccccc1 | 1 | -5 | -1 | -67 | .
CN(Cc1cc(-c2ccccc2)on1)C(=O)c1cc(COc2c(F)cccc2F)on1 | 21* | . | . | . | 2
SMILES | RAM network inh | Yeast life ext | Phagocyt inh | BB579 growth dn | RAM 5-FOA
CC(C)CCC(C)N=Cc1c(O)n(Cc2ccccc2)c(=O)c2ccccc12 (configuration not stated) | 17* | 17 | 0 | -83 | 6
C=C(C)COc1ccc(-c2[nH]ncc2Oc2ccccc2OCC)c(O)c1 | 16* | -15 | 0 | -5 | 2
O=C(CN(C(=O)CCC(=O)Nc1ccccn1)c1ccc2c(c1)OCCO2)NCCc1ccccc1 | 15* | . | . | -45 | 1
Cc1cc(C)cc(NC(=S)NCCSc2ccc(Cl)cc2)c1 | 13* | -5 | -5 | 1 | 7
COc1ccc(OC)c2c1sc(=NC(=O)c1cccc(N3C(=O)CCC3=O)c1)n2C | 2 | -4 | 0 | -12 | .
C/C(=N\NC(=O)c1cc(-c2ccc(C)s2)[nH]n1)c1ccco1 | 3 | -5 | -8 | -50 | .
CC(C)OC(=O)CC1C(=O)NCCN1C(=S)NC(=O)c1cccs1 (configuration not stated) | 0 | . | . | . | .
CC(=O)c1ccc(NC(=S)NC2CCCC(C)C2C)cc1 (configuration not stated) | 20* | . | . | . | 2
CCN(CC)CCC(C)OC(=O)c1ccc(O)cc1O (configuration not stated) | 1 | . | . | . | .
CCOc1ccc2nc(SCC(=O)c3ccccc3)sc2c1 | 16* | -9 | 0 | -78 | 2
COc1ccc(C(=O)/C=C/Nc2ccc(S(=O)(=O)Nc3onc(C)c3C)cc2)cc1 | 13* | 5 | -2 | -22 | 5
O=C(NCc1ccccc1)c1ccc(S(=O)(=O)N2CCCc3ccccc32)cc1 | 12* | -22 | . | -70 | 3
COc1ccc(C)cc1NC(=O)C(OC(=O)CNC(=O)c1ccc(Oc2ccccc2)cc1)c1ccccc1 (configuration not stated) | 6 | -1 | -8 | -16 | .
C=CCOC(=O)/C(=C\c1ccc(OC)cc1)NC(=O)c1ccco1 | 4 | 0 | 2 | -41 | .
O=C(NC1CCCCC1)C(=S)NC1CCCCC1 | 2 | . | . | . | .
CCC(C)C(=O)Nc1nnc(SCC(=O)NC(C)(C)C)s1 (configuration not stated) | 0 | . | . | . | .
O=[N+]([O-])c1ccc(-c2nnc(-c3ccccc3)c(NCCCO)n2)cc1 | 13* | -4 | -1 | -41 | 2
CCCCC(=O)Nc1ccccc1C(=O)OCC(=O)c1ccc2c(c1)OCCO2 | 13* | -2 | 7 | -15 | 2
O=C(NC(=S)Nc1ccc(Oc2ccc(Cl)cc2)cc1)c1ccccc1 | 17* | -18 | . | -58 | 4
CCOC(=O)c1cnc(-c2ccccc2)nc1Oc1ccc(Cl)cc1 | 14* | 36 | . | -49 | 1
COc1ccc(Nc2nc3c(C)cccc3cc2C#N)c(OC)c1 | 12* | 7 | -9 | -36 | 5
COc1ccc(-c2cc(=O)c3cc(OC)ccc3o2)cc1 | 0 | . | . | . | .
Cc1ccc(O)c(C(=O)/C=C/c2ccc3c(c2)OCCCO3)c1 | 12* | -1 | 2 | -26 | 4
CCOC(=O)CCCSc1nnc(CCCCCN2C(=O)c3cccc4cccc(c34)C2=O)o1 | 14* | 5 | -7 | -37 | 3
CCCCNC(C(=O)Nc1ccc(Cl)c([N+](=O)[O-])c1)c1ccccc1 (configuration not stated) | 2 | -2 | -7 | -16 | .
